Avidin bead fluor = avidin bead compound fluorescence profile | Avidin beads, compound fluorescence 488/530 nm, flow cytometry; hits give high values | fluorescence (KMESF) at 10 µM | 220,000 compounds, 0.38% hits; in the data active means fluorescence above about 47
Lmaj promast = Leishmania major promastigote growth inhibition; Leishmania major promastigotes, resazurin fluorescence viability; inhibition, % at 10 µM; 200,000 compounds, 9% hits; AID 1063;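 further: promastigotes grown with compound for 44 hours at 28 °C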
GSH fluor = compound fluoresces at 488/530 nm on GSH beads | GSH beads flow cytometry, compound fluorescence 488/530 nm; hits give high values | AID 1776 | 190,000 compounds, 0.25% hits | fluorescence (KMESF) at 10 µM; in the data active means fluorescence above about 89;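 further: glutathione beads carrying GST-tagged Bcl family fusion proteins plus one bare bead set; values are compound well signal with DMSO vehicle wells as background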
PKD1 kinase inh = inhibitors of human PKD1 kinase | Q15139 | PKD1 kinase fluorescence polarization assay | inhibition, % (no concentration beside the values) | 200,000 compounds, 0.056% hits
ABCG2 block = human ABCG2 inhibition, ABCB1 as counter-screen | Q9UNQ0 | IgMXP3 cells, JC-1 efflux, flow cytometry | inhibition, % at 6.6 µM | 190,000 compounds, 0.1% hits | AID 1325;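 active means inhibition above 80%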;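 further: 0% = DMSO and 100% = nicardipine control wells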
Target sequence (Q9UNQ0 whole entry, looked up): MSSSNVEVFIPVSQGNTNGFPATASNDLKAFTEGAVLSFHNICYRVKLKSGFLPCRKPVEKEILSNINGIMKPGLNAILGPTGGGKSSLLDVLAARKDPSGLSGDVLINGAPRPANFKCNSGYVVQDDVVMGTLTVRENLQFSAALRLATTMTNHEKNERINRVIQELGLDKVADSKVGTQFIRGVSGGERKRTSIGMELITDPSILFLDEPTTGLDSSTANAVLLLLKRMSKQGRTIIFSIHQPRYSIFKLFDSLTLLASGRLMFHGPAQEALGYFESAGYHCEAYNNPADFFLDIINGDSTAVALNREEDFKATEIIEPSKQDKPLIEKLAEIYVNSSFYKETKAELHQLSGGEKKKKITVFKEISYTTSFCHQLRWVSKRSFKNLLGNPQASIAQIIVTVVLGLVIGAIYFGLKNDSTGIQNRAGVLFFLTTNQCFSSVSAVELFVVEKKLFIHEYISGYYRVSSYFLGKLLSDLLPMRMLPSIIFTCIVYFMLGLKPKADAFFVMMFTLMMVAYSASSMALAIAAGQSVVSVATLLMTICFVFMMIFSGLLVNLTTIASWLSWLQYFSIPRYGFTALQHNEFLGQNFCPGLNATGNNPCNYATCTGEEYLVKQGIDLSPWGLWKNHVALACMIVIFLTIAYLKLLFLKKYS
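Test system: IgMXP3 (ABCG2) plus far-red-tagged CCRF-Adr (ABCB1) cells / Amount: 3 million cells/mL in well / Reagent: JC-1 transporter substrate / Timing: 10 min compound exposure, 25 °C / Signal: flow cytometry, 530 nm JC-1 signal / Read-out: percent efflux inhibition, scaled nicardipine 100% to DMSO 0% / Benchmarks: nicardipine as high control, DMSO as low control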
ABCB1 inh = blocks JC-1 efflux by human ABCB1 transporter | P08183 | inhibition, % at 6.6 µM | CCRF-Adr cells, flow cytometry | AID 1326 | 190,000 compounds, 0.067% hits; in the data active means inhibition above about 40%;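 further: 0% = vehicle and 100% = reference inhibitor; higher value means more JC-1 retained so stronger ABCB1 efflux block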
Active calls of the source: *; · = not tested or not shown. Many of the other results were omitted from the sample, so hits are more common in it than they were. Unless noted, no stated cut-off is given here; in the data, active means inhibition above about 50%; inactive means the rest.

SMILES | Avidin bead fluor | Lmaj promast | GSH fluor | PKD1 kinase inh | ABCG2 block | ABCB1 inh
O=C(Nc1ccccc1F)c1ccc([N+](=O)[O-])s1 | 9 | 100* | 22 | 1 | 3 | 0
O=C(c1cc2ccccc2oc1=O)N(Cc1ccccc1)Cc1ccc2c(c1)OCO2 | 22 | 61* | 15 | -2 | 3 | 2
Cc1ccc(NC(=O)CCN2CCN(C/C=C/c3ccccc3)CC2)cc1 | 2 | 94* | 24 | -10 | -1 | 0
Cc1cc2cc(CN(CCN(C)C)C(=S)NCc3ccco3)c(=O)[nH]c2cc1C | 7 | 13 | 8 | 5 | -1 | 0
Cc1ccc(C(=O)Nc2ccc(S(=O)(=O)N3CCOCC3)cc2)cc1 | 227* | -3 | 22 | 9 | 1 | 0
CCCOc1ccc(C(C)=O)cc1CN1CCOCC1 | 1 | -4 | 10 | 6 | 1 | 1
Cc1ccc(C)c2[nH]c(=O)c(CN(CC3CCCO3)C(=S)NCc3ccco3)cc12 (centres undefined) | 7 | · | · | · | · | ·
N/C(=N\OC(=O)Oc1ccccc1)c1ccc([N+](=O)[O-])cc1 | 6 | -7 | 19 | 0 | 3 | 0
CCN(c1ccccc1)S(=O)(=O)c1ccc(Cl)c(C(=O)OCC(=O)c2[nH]c(C)c(C(C)=O)c2C)c1 | 16 | 53* | 12 | -5 | 7 | 1
O=C1CC(N2CCN(Cc3ccc4c(c3)OCO4)CC2)C(=O)N1c1cccc(Cl)c1 (centres undefined) | 9 | 1 | 17 | 5 | 0 | 0
COCCCNCCCCOc1c(Cl)cc(C)cc1Br | 9 | 100* | 21 | -16 | 4 | 1
Cc1cc(C)cc(NC(=O)c2oc3ccccc3c2COc2ccccc2)c1 | 16 | 89* | 9 | -5 | 7 | 0
COc1ccc(OCCNC(=S)Nc2cccc3ccccc23)cc1 | 5 | 3 | 33 | 21 | 4 | 1
O=C(Cn1ccc(C(F)(F)F)n1)N/N=C/c1cccs1 | 17 | 40 | 9 | -1 | -2 | 0
O=C1ON=C(c2ccc(Cl)cc2)/C1=C/c1ccc(O)cc1 | 6 | 65* | 15 | 1 | -1 | 0
COc1cccc(NC(=O)NC2CCCc3ccccc32)c1 (centres undefined) | 6 | 14 | 15 | 3 | 3 | 1
Cc1cccc(-n2nc(C(=O)c3ccco3)cc(-c3nc4ccccc4[nH]3)c2=N)c1 | 44 | 100* | 7 | -5 | -3 | -1
CC1CCCC(C)N1C(=O)c1cccc2c1-c1ccccc1/C2=N/O (centres undefined) | 143* | 35 | 12 | 5 | 14 | 1
NC(=O)c1ccccc1NC(=O)Nc1ccc(F)c(Cl)c1 | 10 | 7 | 21 | 4 | 28 | 2
CC(C(=O)Nc1ccccc1-c1ccccc1)N1CCN(Cc2ccccc2)CC1 (centres undefined) | 9 | 17 | 15 | -7 | 2 | 11
Brc1cccc2sc(N3CCCC3)nc12 | 5 | -5 | 18 | 1 | 12 | 1
O=c1cc(-c2ccccc2Cl)oc2cc(O)cc(O)c12 | 10 | -8 | 16 | -6 | 17 | 1
Cn1c(=O)c(=O)n(C)c2cc([N+](=O)[O-])c([N+](=O)[O-])cc21 | 9 | 80* | 12 | 4 | 3 | 0
O=C(CN1CCCCCC1)N/N=C/c1cccc(Cl)c1Cl | 12 | 62* | 12 | -4 | 12 | 1
O=C(CSCc1ccc(Cl)cc1)c1ccco1 | 7 | · | 260* | · | 0 | 0
O=C1CSC(c2nn(-c3ccccc3)cc2-c2cc3ccccc3oc2=O)N1Cc1ccco1 (centres undefined) | 8 | 52* | 13 | 6 | 6 | 5
N#CC(C(=O)Nc1ccc(Cl)c(Cl)c1)=C1Nc2ccccc2N1 | 50* | 0 | 26 | -10 | 17 | 1
OCc1ccc(O)c2ncccc12 | 34 | 100* | 13 | -2 | 0 | 0
CC(C)NC(=O)c1sc2nc(-c3cccs3)cc(-c3cccs3)c2c1N | 35 | 3 | 24 | 7 | 1 | 3

Compound activity as filed in PubChem.
